In ChEMBL document CHEMBL1127568, “A new series of PDGF receptor tyrosine kinase inhibitors: 3-substituted quinoline derivatives” (J Med Chem, 1994):

Experiments:
[1] = molecular target: Epidermal growth factor receptor (Homo sapiens, UniProt P00533); assay: Concentration required to inhibit phosphorylation of isolated human epidermal growth factor tyrosine kinase receptor by 50%
[2] = molecular target: T1, Platelet-derived growth factor receptor (Homo sapiens, UniProt P09619+P16234); assay: Inhibition of human PDGF receptor phosphorylation; 0.5-2; type: protein-complex assay
[3] = molecular target: T1, Platelet-derived growth factor receptor; assay: Inhibition of human PDGF receptor phosphorylation; 0.09-0.2; type: protein-complex assay
Method in brief: (§1)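 PDGF receptor from NIH 3T3 cell lysates (cells made quiescent 24 h in 0.5% calf serum), stimulated with 10 ng/mL PDGF for 30 min at 4 °C and immunoprecipitated on Protein A beads. Each compound ran in at least two dose-response assays.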

[4] = molecular target: T1, Platelet-derived growth factor receptor; assay: Inhibition of human PDGF receptor phosphorylation; 0.001-0.005; type: protein-complex assay; method in brief: as §1
[5] = molecular target: T1, Platelet-derived growth factor receptor; assay: Inhibition of human PDGF receptor phosphorylation; 0.1-0.4; type: protein-complex assay; method in brief: as §1
[6] = molecular target: T1, Platelet-derived growth factor receptor; assay: Inhibition of human PDGF receptor phosphorylation; 0.035-0.06; type: protein-complex assay; method in brief: as §1
[7] = molecular target: T1, Platelet-derived growth factor receptor; assay: Inhibition of human PDGF receptor phosphorylation; 0.1-0.25; type: protein-complex assay; method in brief: as §1
[8] = molecular target: T1, Platelet-derived growth factor receptor; assay: Inhibition of human PDGF receptor phosphorylation; 0.2-0.4; type: protein-complex assay; method in brief: as §1
[9] = molecular target: T1, Platelet-derived growth factor receptor; assay: Inhibition of human PDGF receptor phosphorylation; 0.1-0.2; type: protein-complex assay; method in brief: as §1
[10] = molecular target: T1, Platelet-derived growth factor receptor; assay: Inhibition of human PDGF receptor phosphorylation; 0.025-0.03; type: protein-complex assay; method in brief: as §1
[11] = molecular target: cAMP-dependent protein kinase (PKA) (Homo sapiens, UniProt P22694+P17612+P22612); assay: Test for the inhibition of protein kinase A; type: protein assay
[12] = molecular target: T1, Platelet-derived growth factor receptor; assay: Inhibition of human PDGF receptor phosphorylation; 0.007-0.03; type: protein-complex assay
[13] = molecular target: T1, Platelet-derived growth factor receptor; assay: Inhibition of human PDGF receptor phosphorylation; 0.7-5; type: protein-complex assay; method in brief: as §1
[14] = molecular target: T1, Platelet-derived growth factor receptor; assay: Inhibition of human PDGF receptor phosphorylation; 0.05-0.07; type: protein-complex assay; method in brief: as §1
[15] = molecular target: T1, Platelet-derived growth factor receptor; assay: Inhibition of human PDGF receptor phosphorylation; 0.2-0.25; type: protein-complex assay; method in brief: as §1
[16] = molecular target: T1, Platelet-derived growth factor receptor; assay: Inhibition of isolated human PDGF receptor phosphorylation; type: protein-complex assay
[17] = molecular target: T1, Platelet-derived growth factor receptor; assay: Inhibition of human PDGF receptor phosphorylation; 2-4; type: protein-complex assay
[18] = molecular target: T1, Platelet-derived growth factor receptor; assay: Inhibition of human PDGF receptor phosphorylation; 0.04-0.08; type: protein-complex assay; method in brief: as §1
[19] = molecular target: T1, Platelet-derived growth factor receptor; assay: Inhibition of human PDGF receptor phosphorylation; 0.1-0.8; type: protein-complex assay; method in brief: as §1
[20] = molecular target: T1, Platelet-derived growth factor receptor; assay: Inhibition of human PDGF receptor phosphorylation; 0.1-0.5; type: protein-complex assay; method in brief: as §1
[21] = molecular target: T1, Platelet-derived growth factor receptor; assay: Inhibition of human PDGF receptor phosphorylation; 2-8; type: protein-complex assay; method in brief: as §1
[22] = molecular target: T1, Platelet-derived growth factor receptor; assay: Inhibition of human PDGF receptor phosphorylation; 6-10; type: protein-complex assay
[23] = molecular target: T1, Platelet-derived growth factor receptor; assay: Inhibition of human PDGF receptor phosphorylation; 0.02-0.03; type: protein-complex assay; method in brief: as §1
[24] = molecular target: T1, Platelet-derived growth factor receptor; assay: Inhibition of human PDGF receptor phosphorylation; 0.07-0.15; type: protein-complex assay
[25] = molecular target: T1, Platelet-derived growth factor receptor; assay: Inhibition of human PDGF receptor phosphorylation; 0.004-0.025; type: protein-complex assay; method in brief: as §1
[26] = molecular target: T1, Platelet-derived growth factor receptor; assay: Inhibition of human PDGF receptor phosphorylation; 20-30; type: protein-complex assay
[27] = molecular target: T1, Platelet-derived growth factor receptor; assay: Inhibition of human PDGF receptor phosphorylation; 0.2-0.8; type: protein-complex assay
Method in brief: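 Receptor from quiescent NIH 3T3 cell lysates (24 h in 0.5% calf serum before lysis), stimulated with 10 ng/mL PDGF for 30 min at 4 °C, then immunoprecipitated with anti-PDGF receptor antibody on Protein A beads. Compound pre-incubated 10 min at 4 °C in 50 mM Tris, 10 mM MnCl2, pH 7.5. At least two dose-response assays per compound.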

[28] = molecular target: T1, Platelet-derived growth factor receptor; assay: Inhibition of human PDGF receptor phosphorylation; 0.001-0.015; type: protein-complex assay

Epidermal growth factor receptor, sequence (P00533 whole entry): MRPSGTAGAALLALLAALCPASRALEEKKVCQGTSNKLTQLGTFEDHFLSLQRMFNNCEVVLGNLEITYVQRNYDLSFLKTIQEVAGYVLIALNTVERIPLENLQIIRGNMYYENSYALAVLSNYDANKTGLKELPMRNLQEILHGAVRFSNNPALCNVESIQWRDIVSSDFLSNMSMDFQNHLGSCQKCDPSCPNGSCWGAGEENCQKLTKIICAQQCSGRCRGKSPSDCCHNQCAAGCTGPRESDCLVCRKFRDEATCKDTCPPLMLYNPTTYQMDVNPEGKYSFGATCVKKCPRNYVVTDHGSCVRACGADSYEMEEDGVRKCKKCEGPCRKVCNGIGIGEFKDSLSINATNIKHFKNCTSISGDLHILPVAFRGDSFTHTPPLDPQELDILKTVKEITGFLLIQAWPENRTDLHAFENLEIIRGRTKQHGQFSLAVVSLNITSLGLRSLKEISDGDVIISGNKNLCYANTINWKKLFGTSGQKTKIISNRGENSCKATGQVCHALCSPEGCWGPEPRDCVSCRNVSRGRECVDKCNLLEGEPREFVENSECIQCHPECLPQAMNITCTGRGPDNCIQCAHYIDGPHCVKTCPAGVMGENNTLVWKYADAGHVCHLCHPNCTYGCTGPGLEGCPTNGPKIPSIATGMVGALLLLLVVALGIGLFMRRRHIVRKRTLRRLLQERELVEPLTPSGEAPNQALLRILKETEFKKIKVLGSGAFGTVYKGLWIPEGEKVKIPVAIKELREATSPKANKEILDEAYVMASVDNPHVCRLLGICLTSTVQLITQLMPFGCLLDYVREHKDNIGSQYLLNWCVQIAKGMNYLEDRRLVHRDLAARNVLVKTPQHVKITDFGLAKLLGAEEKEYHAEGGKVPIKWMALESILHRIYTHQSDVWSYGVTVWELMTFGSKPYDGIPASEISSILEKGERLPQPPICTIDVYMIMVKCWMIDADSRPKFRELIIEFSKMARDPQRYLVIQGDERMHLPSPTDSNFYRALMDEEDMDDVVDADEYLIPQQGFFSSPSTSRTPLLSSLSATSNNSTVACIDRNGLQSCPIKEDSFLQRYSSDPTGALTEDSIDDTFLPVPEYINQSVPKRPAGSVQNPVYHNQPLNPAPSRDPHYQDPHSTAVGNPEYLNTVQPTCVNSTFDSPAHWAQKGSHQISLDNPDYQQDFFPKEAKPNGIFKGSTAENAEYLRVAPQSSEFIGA

`COc1cc2cc(-c3ccc(C)cc3)cnc2cc1OC` was tested, and the IC50 [1] was over 20 µM and the IC50 [2] was 2 µM.

In the case of `COc1cc2cc(-c3ccc(F)c(F)c3)cnc2cc1OC`, the IC50 [1] is reported as over 20 µM and the IC50 [3] is reported as 0.2 µM.

Compound `Cc1cc(C)c2cc(-c3ccsc3)cnc2c1` has an IC50 [1] of over 20 µM and an IC50 [4] of 0.005 µM.

`COc1ccc(-c2cnc3cc(OC)c(OC)cc3c2)cc1C` showed an IC50 [1] of over 20 µM and an IC50 [5] of 0.4 µM.

`COc1cc2cc(-c3ccc(F)cc3)cnc2cc1OC` gave an IC50 [1] of over 20 µM and an IC50 [6] of 0.06 µM.

`COc1ccc(-c2cnc3cc(OC)c(OC)cc3c2)s1` gave an IC50 [1] of over 20 µM and an IC50 [7] of 0.25 µM.

`COc1cc2cc(-c3cc(F)c(OC)c(F)c3)cnc2cc1OC` was tested, and the IC50 [1] was over 20 µM and the IC50 [8] was 0.4 µM.

Compound `C(=C\c1cnc2ccccc2c1)/c1ccccc1` has an IC50 [9] of 0.2 µM and an IC50 [1] of over 20 µM.

In the case of `COc1cc(OC)c2cc(-c3ccsc3)cnc2c1`, the IC50 [1] is reported as over 20 µM, the IC50 [10] is reported as 0.03 µM and the IC50 [11] is reported as over 200 µM.

In the case of `COc1cc2cc(-c3ccc(Cl)s3)cnc2cc1OC`, the IC50 [1] is reported as over 20 µM and the IC50 [12] is reported as 0.03 µM.

`COc1cc2cc(-c3ccc(C(=O)O)cc3)cnc2cc1OC` was tested, and the IC50 [13] was 5 µM.

Compound `COc1ccc2ncc(-c3ccsc3)cc2c1` has an IC50 [1] of over 20 µM and an IC50 [14] of 0.07 µM.

`c1ccc2ncc(-c3ccsc3)cc2c1` gave an IC50 [1] of over 20 µM and an IC50 [15] of 0.25 µM.

`COc1cc2cc(O)cnc2cc1OC` was tested, and the IC50 [1] was over 20 µM and the IC50 [16] was at least 20 µM.

For `Fc1cc2cc(-c3ccsc3)cnc2cc1F`, the IC50 [17] was 4 µM.

With `COc1cc2cc(-c3cccs3)cnc2cc1OC` the IC50 [1] was over 20 µM and the IC50 [18] was 0.08 µM.

Compound `COc1cc2cc(-c3cccnc3)cnc2cc1OC` has an IC50 [1] of over 25 µM and an IC50 [19] of 0.8 µM.

`COc1cc2cc(C3CCCC3)cnc2cc1OC` gave an IC50 [1] of over 20 µM and an IC50 [20] of 0.5 µM.

`c1ccc2ncc(-c3c[nH]c4ccccc34)cc2c1` showed an IC50 [1] of over 20 µM and an IC50 [21] of 8 µM.

In the case of `Oc1cc2cc(-c3cccnc3)cnc2cc1O`, the IC50 [1] is reported as 0.5 µM and the IC50 [22] is reported as 10 µM.

Compound `COc1cc2cc(-c3ccc(O)cc3)cnc2cc1OC` has an IC50 [1] of over 20 µM and an IC50 [23] of 0.03 µM.

For `COc1cc2cc(-c3ccc4ccccc4c3)cnc2cc1OC`, the IC50 [1] was over 20 µM and the IC50 [16] was at least 20 µM.

For `COc1cc2cc(-c3ccc([N+](=O)[O-])cc3)cnc2cc1OC`, the IC50 [24] was 0.15 µM and the IC50 [1] was over 20 µM.

In the case of `Fc1ccc2cc(-c3ccsc3)cnc2c1`, the IC50 [1] is reported as over 20 µM and the IC50 [25] is reported as 0.025 µM.

Compound `COc1cc2cccnc2cc1OC` has an IC50 [1] of over 20 µM and an IC50 [26] of 30 µM.

With `COc1ccc2cc(-c3c[nH]c4ccccc34)cnc2c1OC` the IC50 [1] was over 20 µM and the IC50 [16] was over 50 µM.

In the case of `COc1cc2cc([N+](=O)[O-])cnc2cc1OC`, the IC50 [1] is reported as over 20 µM and the IC50 [16] is reported as over 50 µM.

`CCOC(=O)c1ccc(-c2cnc3cc(OC)c(OC)cc3c2)cc1` was tested, and the IC50 [9] was 0.2 µM.

In the case of `COc1ccc(CCc2cnc3cc(OC)c(OC)cc3c2)cc1`, the IC50 [1] is reported as over 20 µM and the IC50 [27] is reported as 0.8 µM.

With `COc1ccc(-c2cnc3cc(OC)c(OC)cc3c2)cc1` the IC50 [1] was over 20 µM, the IC50 [28] was 0.015 µM and the IC50 [11] was over 200 µM.

In the case of `COc1cc2cc(/C=C/c3ccccc3)cnc2cc1OC`, the IC50 [1] is reported as over 20 µM and the IC50 [4] is reported as 0.005 µM.

`COc1cc2cc(-c3cc(OC)c(OC)c(OC)c3)cnc2cc1OC` was tested, and the IC50 [1] was over 20 µM and the IC50 [16] was over 50 µM.
